Laboratory results: ChEMBL document CHEMBL4813998, “Structural simplification of evodiamine: Discovery of novel tetrahydro-β-carboline derivatives as potent antitumor agents” (Bioorg Med Chem Lett, 2021)

Legend:
[1] = Antiproliferative activity against human HCT116 cells assessed as growth inhibition by CCK8 assay; assay type: functional, cell-based, Epithelial cell; settings: epithelial cell
[2] = Antiproliferative activity against human A549 cells assessed as growth inhibition by CCK8 assay; assay type: functional, cell-based, Epithelial cell; settings: epithelial cell
[3] = Antiproliferative activity against human MDA-MB-231 cells assessed as growth inhibition by CCK8 assay; assay type: functional, cell-based, Epithelial cell; settings: epithelial cell
[4] = system: HCT-116; test: Induction of apoptosis in human HCT116 cells at 0.03 uM after 48 hrs by annexin V-FITC/propidium iodide staining based flow cytometry (RVB = 6.77%); assay type: functional
How it was run: (§1)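 HCT116 cells were treated at 0.03, 0.15, 0.75 or 1.5 μM for 48 h. They were then stained with Annexin V/PI and analysed by flow cytometry, and apoptotic cells were reported as a percentage. An untreated control was run alongside.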

[5] = system: HCT-116; test: Induction of apoptosis in human HCT116 cells at 0.15 uM after 48 hrs by annexin V-FITC/propidium iodide staining based flow cytometry (RVB = 6.77%); assay type: functional; how it was run: as §1
[6] = system: HCT-116; test: Induction of apoptosis in human HCT116 cells at 0.75 uM after 48 hrs by annexin V-FITC/propidium iodide staining based flow cytometry (RVB = 6.77%); assay type: functional; how it was run: as §1
[7] = system: HCT-116; test: Induction of apoptosis in human HCT116 cells at 1.5 uM after 48 hrs by annexin V-FITC/propidium iodide staining based flow cytometry (RVB = 6.77%); assay type: functional; how it was run: as §1
[8] = system: HCT-116; test: Induction of cell cycle arrest in human HCT-116 cells assessed as accumulation at G2/M phase at 0.03 uM after 24 hrs by propidium iodide staining based flow cytometric analysis (reference value: 27.78%); assay type: functional
[9] = system: HCT-116; test: Induction of cell cycle arrest in human HCT-116 cells assessed as accumulation at G2/M phase at 0.15 uM after 24 hrs by propidium iodide staining based flow cytometric analysis (reference value: 27.78%); assay type: functional
[10] = system: HCT-116; test: Induction of cell cycle arrest in human HCT-116 cells assessed as accumulation at G2/M phase at 0.75 uM after 24 hrs by propidium iodide staining based flow cytometric analysis (reference value: 27.78%); assay type: functional
[11] = system: HCT-116; test: Induction of cell cycle arrest in human HCT-116 cells assessed as accumulation at G2/M phase at 0.03 uM after 48 hrs by propidium iodide staining based flow cytometric analysis (reference value: 25.01%); assay type: functional
[12] = system: HCT-116; test: Induction of cell cycle arrest in human HCT-116 cells assessed as accumulation at G2/M phase at 0.15 uM after 48 hrs by propidium iodide staining based flow cytometric analysis (reference value: 25.01%); assay type: functional
[13] = system: HCT-116; test: Induction of cell cycle arrest in human HCT-116 cells assessed as accumulation at G2/M phase at 0.75 uM after 48 hrs by propidium iodide staining based flow cytometric analysis (reference value: 25.01%); assay type: functional
[14] = system: HCT-116; test: Induction of cell cycle arrest in human HCT-116 cells assessed as accumulation at G1 phase at 0.75 uM after 24 hrs by propidium iodide staining based flow cytometric analysis (reference value: 33.16%); assay type: functional
[15] = system: HCT-116; test: Induction of cell cycle arrest in human HCT-116 cells assessed as accumulation at G1 phase at 0.15 uM after 24 hrs by propidium iodide staining based flow cytometric analysis (reference value: 33.16%); assay type: functional
[16] = system: HCT-116; test: Induction of cell cycle arrest in human HCT-116 cells assessed as accumulation at G1 phase at 0.03 uM after 24 hrs by propidium iodide staining based flow cytometric analysis (reference value: 33.16%); assay type: functional
[17] = system: HCT-116; test: Induction of cell cycle arrest in human HCT-116 cells assessed as accumulation at G1 phase at 0.03 uM after 48 hrs by propidium iodide staining based flow cytometric analysis (reference value: 34.38%); assay type: functional
[18] = system: HCT-116; test: Induction of cell cycle arrest in human HCT-116 cells assessed as accumulation at G1 phase at 0.15 uM after 48 hrs by propidium iodide staining based flow cytometric analysis (reference value: 34.38%); assay type: functional
[19] = system: HCT-116; test: Induction of cell cycle arrest in human HCT-116 cells assessed as accumulation at G1 phase at 0.75 uM after 48 hrs by propidium iodide staining based flow cytometric analysis (reference value: 34.38%); assay type: functional
[20] = system: HCT-116; test: Induction of cell cycle arrest in human HCT-116 cells assessed as accumulation at S phase at 0.03 uM after 24 hrs by propidium iodide staining based flow cytometric analysis (reference value: 39.06%); assay type: functional
[21] = system: HCT-116; test: Induction of cell cycle arrest in human HCT-116 cells assessed as accumulation at S phase at 0.15 uM after 24 hrs by propidium iodide staining based flow cytometric analysis (reference value: 39.06%); assay type: functional
[22] = system: HCT-116; test: Induction of cell cycle arrest in human HCT-116 cells assessed as accumulation at S phase at 0.75 uM after 24 hrs by propidium iodide staining based flow cytometric analysis (reference value: 39.06%); assay type: functional
[23] = system: HCT-116; test: Induction of cell cycle arrest in human HCT-116 cells assessed as accumulation at S phase at 0.03 uM after 48 hrs by propidium iodide staining based flow cytometric analysis (reference value: 40.6%); assay type: functional
[24] = system: HCT-116; test: Induction of cell cycle arrest in human HCT-116 cells assessed as accumulation at S phase at 0.15 uM after 48 hrs by propidium iodide staining based flow cytometric analysis (reference value: 40.6%); assay type: functional
[25] = system: HCT-116; test: Induction of cell cycle arrest in human HCT-116 cells assessed as accumulation at S phase at 0.75 uM after 48 hrs by propidium iodide staining based flow cytometric analysis (reference value: 40.6%); assay type: functional

Q: What does the source list for `COc1ccc2[nH]c3c(c2c1)CCN(C(=O)CCc1ccccc1)C3c1ccc(Cl)c(Cl)c1` (stereo in doubt; 45)?
A: IC50 [1]: 160 nM; IC50 [2]: 760 nM; IC50 [3]: 160 nM; Activity [4]: 10.11%; Activity [5]: 13.46%; Activity [6]: 25.43%; Activity [7]: 30.98%; Activity [8]: 32.12%; Activity [9]: 78.12%; Activity [10]: 88.37%; Activity [11]: 67.92%; Activity [12]: 93.03%; Activity [13]: 93.15%; Activity [14]: 1.2%; Activity [15]: 2.02%; Activity [16]: 32.45%; Activity [17]: 11.27%; Activity [18]: 2.19%; Activity [19]: 2.06%; Activity [20]: 35.43%; Activity [21]: 19.86%; Activity [22]: 10.43%; Activity [23]: 20.81%; Activity [24]: 4.78%; Activity [25]: 4.79%
